The list is not random: actives were taken first. Their share in the collection is about 2.5%.
Tb hexokinase – blocks Trypanosoma brucei hexokinase 1 activity | 220,000 compounds, 0.11% hits | inhibition, % at 10 µM | recombinant TbHK1, G6PDH-coupled NADH A340;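 active = inhibition of 50% or more in the single-dose primary screen; inactive = inhibition below 50%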
PfGluPho inh – PfG6PD (Plasmodium falciparum) enzyme inhibition; inhibition, % at 20 µM; 350,000 compounds, 0.78% hits; PfGluPho enzyme, NADPH resazurin-diaphorase fluorescence; AID 504690;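 active = inhibition reaching at least a set limit at 20 µM in the primary screen, cut at about 59% in these data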;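 also: 0% = DMSO wells with substrate and 100% = DMSO wells lacking glucose-6-phosphate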
EP2 mod – EP2 receptor (human) modulation; EP2-expressing cells, cAMP HTRF FRET, PGE2 co-stimulation; induction, % at 25 µM; 260,000 compounds, 0.83% hits; AID 940;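 active = compounds whose cAMP rise, as percent of the full-agonist control response, exceeds 60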;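 also: rat C6 glioma line stably carrying human EP2 under a CMV promoter; the protocol text gives 20 µM as final concentration; 100% = response of wells given 1 µM PGE2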
Target sequence (P43116 whole entry, looked up): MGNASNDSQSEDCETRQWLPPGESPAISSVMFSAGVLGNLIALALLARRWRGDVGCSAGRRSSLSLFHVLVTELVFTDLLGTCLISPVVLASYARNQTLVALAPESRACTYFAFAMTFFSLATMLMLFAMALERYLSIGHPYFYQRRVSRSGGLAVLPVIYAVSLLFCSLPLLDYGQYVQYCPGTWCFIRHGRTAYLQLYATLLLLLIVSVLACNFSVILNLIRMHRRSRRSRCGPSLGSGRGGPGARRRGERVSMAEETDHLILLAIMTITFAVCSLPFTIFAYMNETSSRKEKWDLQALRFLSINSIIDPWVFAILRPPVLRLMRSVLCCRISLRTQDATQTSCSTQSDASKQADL
PGE2 EP2 inh – blocks the human prostaglandin E2 receptor EP2 | C6 glioma cells expressing human EP2, cAMP TR-FRET; cells stimulated with saturating PGE2 | inhibition, % at 25 µM | 260,000 compounds, 0.52% hits | AID 1422;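 active = percent inhibition above 40 after rounding to a whole number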;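 also: rat C6 glioma host cells with rolipram phosphodiesterase inhibitor present; the protocol text gives 20 µM as final concentration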
HKDC1 inhibitor – inhibitors of human hexokinase HKDC1; Q2TB90; recombinant HKDC1, G6PDH/diaphorase resazurin coupled fluorescence; inhibition, % at 20 µM; 340,000 compounds, 0.16% hits;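 active = inhibition above about 35% when tested at 20 µM, limit read from the data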;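 also: plate controls were DMSO wells with enzyme for no effect and DMSO wells lacking enzyme for full effect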
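Incubation: 90 min at room temperature in dark / Material: recombinant HKDC1 (HK5) hexokinase enzyme, produced in-house / Quantity: enzyme 5 µg/mL final / Compound: one dose of 20 µM, 1% DMSO / Reagent: glucose and ATP substrates / Buffer or medium: Tris pH 8.0 buffer with MgCl2, Tween-20, BSA, BME / Technique: resorufin fluorescence at 613 nm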
PHOSPHO1 inh – inhibitors of human PHOSPHO1 phosphatase | recombinant PHOSPHO1, absorbance phosphatase assay | inhibition, % at 13.3 µM | 290,000 compounds, 1.1% hits | AID 1565; in the data active = inhibition above about 60%
HKDC1 act conf – HKDC1 (human) activation, single-dose confirmed; AID 504708; recombinant HKDC1, G6PDH/diaphorase resazurin fluorescence; stronger effect = lower value; 740 compounds, 14% hits; shares compounds with HKDC1 inhibitor; inhibition, % at 20 µM;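 active = inhibition at or below a set negative limit, negative inhibition meaning the enzyme was activated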
The depositor's hits bear a star; . = no result given.

SMILES | Tb hexokinase | PfGluPho inh | EP2 mod | PGE2 EP2 inh | HKDC1 inhibitor | PHOSPHO1 inh | HKDC1 act conf
CCN(CC)Cc1cc(O)c(CN(CC)CC)cc1O | 10 | 76* | -75 | 36 | 47* | 30 | 41
Cc1ccc(NC(=O)CSc2nnc(-c3cccnc3)s2)cc1 | -1 | 34 | 4 | 13 | -6 | -6 | .
N=C1/C(=C\c2coc3ccccc3c2=O)C(=O)N=C2SC(c3ccncc3)=NN12 | -18 | 8 | -8 | 9 | 45* | 5 | 32
CSc1nc(N)nc2c1ncn2CC(=O)N[C@H](C)c1cccc2ccccc12 | . | -67 | . | . | -55 | . | -74*
Cc1ccc(C)c(S(=O)(=O)Nc2ccc(O)c3ccccc23)c1 | . | 35 | . | . | 48* | 29 | 25
O=C(Nc1ccc(N2CCOCC2)cc1)c1ccc2nc(-c3ccco3)c(-c3ccco3)nc2c1 | -17 | 14 | -51 | 10 | -3 | -26 | .
COc1ccc(CC(=O)N(Cc2ccccc2)c2ccc(C)cc2)cc1S(=O)(=O)N1CCOCC1 | . | 9 | . | . | 33 | . | -30
COc1ccc(-n2cc(CNC3CCN(C)CC3)c(-c3cccc(F)c3)n2)cc1 | -5 | 12 | -5 | 4 | -4 | 11 | .
Cc1cc2c(cc3c(=O)n(CC(=O)NC(C)C)nc(C)n32)s1 | . | . | -3 | . | . | . | .
COCCN(C(=O)C1CCC1)c1nnc(-c2ccc(C(C)(C)C)cc2)s1 | . | . | 36 | 9 | . | . | .
CCCCc1nc(Cl)c(C#N)c2c1CSC(C)(C)C2 | -4 | -16 | 33 | 10 | 1 | 3 | .
c1ccc2oc(C3=NNC(=NC4CC4)SC3)cc2c1 | -24 | 23 | -24 | 6 | -47 | -7 | -24
O=c1[nH][nH]c2c(N=Cc3ccccc3O)ccc(F)c12 | 0 | 54 | -15 | 10 | 38* | 46 | 25
CC(C)c1nc2ccccc2c2nnc(SCC(=O)N(C(C)C)C(C)C)n12 | . | . | 6 | 8 | . | . | .
N#Cc1ccc(Oc2c(Cl)cncc2Cl)cc1 | . | 0 | . | . | -6 | 24 | .
COc1ccc(N2CCN(C(=O)CSc3nnc4c(C)cc5c(C)cc(C)cc5n34)CC2)cc1 | -6 | 38 | -4 | 8 | 43* | 33 | 19
CCCOC(=O)C(C)n1cnc2scc(-c3ccccc3)c2c1=O (stereo not given) | . | . | -16 | 6 | . | . | .
CC1CC(C)CN(C(=O)COC(=O)c2cc([N+](=O)[O-])ccc2N2CCOCC2)C1 (stereo not given) | . | 29 | . | . | -4 | . | .
O=C(N/N=C/c1ccc(O)cc1O)c1ccc(CN2C(=O)c3cccc4cccc2c34)cc1 | -17 | 38 | -31 | 17 | -41 | -41 | -22
CCOC(=O)c1ccc(NC(=O)CSc2ccc(-c3ccccn3)nn2)cc1 | . | 47 | . | . | 37* | 37 | 31
CC(=O)n1cc(N(C(=O)CCl)c2ccccc2)c2ccccc21 | -7 | -1 | 4 | 4 | 35 | 32 | 9
O=C(CSc1nnc(-c2cc3ccccc3cc2O)o1)Nc1cccc2ccccc12 | . | . | -30 | 9 | . | . | .
O=C(O)c1ccc(S(=O)(=O)/N=C2\C=C(Nc3ccccc3F)C(=O)c3ccccc32)cc1 | . | 93* | . | . | 81* | 19 | 76
COc1cccc(-n2c(N)c(C(=O)Nc3c(C)n(C)n(-c4ccccc4)c3=O)c3nc4ccccc4nc32)c1 | -33 | 31 | -16 | 11 | 36* | 37 | 28
CCS(=O)(=O)N1CCCC(c2nc(C)ncc2-c2ccncc2)C1 (stereo not given) | . | . | -34 | . | . | . | .
SMILES | Tb hexokinase | PfGluPho inh | EP2 mod | PGE2 EP2 inh | HKDC1 inhibitor | PHOSPHO1 inh | HKDC1 act conf
CCCCNC(=O)c1sc(=S)n2c1[nH]c(=O)c1ccccc12 | 1 | 23 | -11 | 8 | 38* | 48 | 56
O=C1NC(=S)S/C1=C\C=C\c1ccc([N+](=O)[O-])o1 | 19 | 34 | -45 | 8 | 38* | -84 | 19
Cc1nn(-c2ccccc2)c(Cl)c1CN(C(=O)CCl)c1ccc(Cl)cc1 | -3 | -5 | 2 | 9 | 38* | -17 | 13
CCOC(=O)c1ccc2c(c1)n(CCOC)c(C)[n+]2CC | . | . | -14 | 7 | . | . | .
CC[n+]1c(/C=C2\Sc3ccccc3N2C)ccc2cccc(C)c21 | -10 | 20 | -28 | 107* | -40 | -43 | -38*
O=C(CN1CCCc2ccccc21)N/N=C/c1ccc(O)cc1O | -13 | -14 | -12 | 11 | -43 | 1 | -34

Assay outcomes from PubChem BioAssay.
